KCNQ1 act: potentiators or activators of KCNQ1 channel, primary screen, cell-based, thallium flux, high-throughput | CHO-K1 KCNQ1, thallium flux FluxOR fluorescence; active compounds read high | B-score at 10 µM | actives 0.35% (n = 310,000);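 active means fluorescence ratio B-score, a plate-corrected score, at least three library SD, with initial intensity B-score within 5 SD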
Target sequence (P51787 whole entry, looked up): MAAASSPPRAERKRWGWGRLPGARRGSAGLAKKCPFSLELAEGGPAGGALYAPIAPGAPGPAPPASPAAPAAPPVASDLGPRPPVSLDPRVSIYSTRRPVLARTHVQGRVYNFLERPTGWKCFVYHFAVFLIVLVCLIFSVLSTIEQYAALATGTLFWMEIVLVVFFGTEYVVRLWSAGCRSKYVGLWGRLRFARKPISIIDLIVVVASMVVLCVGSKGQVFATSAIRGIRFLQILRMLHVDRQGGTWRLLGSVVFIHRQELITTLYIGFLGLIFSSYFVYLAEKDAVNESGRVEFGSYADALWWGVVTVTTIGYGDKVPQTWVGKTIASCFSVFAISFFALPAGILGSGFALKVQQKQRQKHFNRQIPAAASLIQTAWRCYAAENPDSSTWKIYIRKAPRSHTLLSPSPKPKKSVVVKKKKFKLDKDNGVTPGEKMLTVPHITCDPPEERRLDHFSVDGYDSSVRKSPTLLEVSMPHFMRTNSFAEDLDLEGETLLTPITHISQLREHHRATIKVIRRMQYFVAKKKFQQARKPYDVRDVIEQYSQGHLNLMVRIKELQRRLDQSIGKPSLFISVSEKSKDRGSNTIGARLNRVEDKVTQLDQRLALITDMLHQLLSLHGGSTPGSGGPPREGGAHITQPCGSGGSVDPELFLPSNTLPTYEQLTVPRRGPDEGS
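Doses: Single concentration per compound, DMSO matched to controls | Test system: KCNQ1-transfected CHO-K1 cells | Timing: 90 min dye loading and 20 min compound exposure, both at room temperature | Measured by: Kinetic FluxOR thallium fluorescence, 10-s 1-Hz baseline, 110-s post-stimulus read | Medium: Assay buffer with matched DMSO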
Kir21 block: inhibitors of mouse Kir2.1 inward-rectifier potassium channel; Inward rectifier potassium channel 2 (Mus musculus), P35561; HEK293-Kir2.1, FluxOR thallium flux fluorescence; active compounds read low; B-score at 10 µM; actives 0.85% (n = 310,000);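 active means fluorescence ratio B-score at or below minus 3 SD of library scores, with starting-brightness B-score within 2 SD, cut at about -4.2 in these data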;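 further: channel flux triggered by added potassium and thallium sulfate stimulus; B-score of peak minus minimum fluorescence over baseline after thallium stimulus; more negative B-score means stronger Kir2.1 block with less thallium influx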
KCNQ1 inh: inhibitors of human KCNQ1 channel, primary screen, cell-based, thallium flux, high-throughput. actives 1.3% (n = 310,000). Potassium voltage-gated channel subfamily KQT member 1 (Homo sapiens), P51787. B-score at 10 µM. CHO-K1 KCNQ1, FluxOR thallium flux fluorescence; active compounds read high;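 active means compounds whose thallium flux B-score, printed positive for inhibition, exceeds three library SD while starting fluorescence stays within three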;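 further: channel opened by potassium depolarization with thallium stimulus after 20 min compound exposure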
hERG rescue: hERG rescue from dofetilide block, primary screen, cell-based, CHO-hERG, FluxOR thallium flux, dofetilide IC70; Voltage-gated inwardly rectifying potassium channel KCNH2 (Homo sapiens), Q12809; dofetilide IC70 present; activation (rescue from dofetilide block), less the hit threshold, % at 10 µM; actives 0.51% (n = 310,000);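 active means activation above the mean of controls blocked by dofetilide plus 5 SD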;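 further: thallium influx through hERG after potassium depolarization seen as dye fluorescence rise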
KCNK9 inh: KCNK9 potassium channel inhibitors, primary screen, HEK293 cells, thallium flux; actives 1.2% (n = 310,000); Potassium channel subfamily K member 9 (Homo sapiens), Q9NPC2; FluxOR thallium flux fluorescence; active compounds read low; AID 488922, 2010; B-score at 10 µM;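 active means ratio B-score over 3 SD below the library mean, with starting fluorescence within 5 SD of its mean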;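 further: negative B-score means less thallium flux so channel inhibition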
KCNK3 block: human KCNK3 channel inhibitors, primary screen, CHO cells, FluxOR thallium flux, B-score; Potassium channel subfamily K member 3 (Homo sapiens), O14649; FluxOR fluorescence; active compounds read low; B-score at 10 µM; actives 0.84% (n = 340,000); AID 602410, 2012;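 active means B-score under library mean minus 4 SD, starting fluorescence ratio at most library mean plus 5 SD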;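 further: more negative B-score means stronger inhibition of thallium flux through KCNK3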
KCNK9 inh conf: KCNK9 potassium channel inhibitors, confirmation, HEK293 cells, thallium flux, duplicate | shares compounds with KCNK9 inh | FluxOR thallium flux fluorescence | inhibition, % at 10 µM | actives 43% (n = 4,900);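 active means thallium signal inhibited by more than 5 SD of the compound-free buffer control wells, on both duplicate plates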
Kir21 sel: mouse Kir2.1 channel inhibition, confirmation, selectivity assay for KCNK9 modulator project, cell-based, HEK293, thallium flux | Kir2.1 cells, FluxOR thallium flux fluorescence | inhibition, % at 10 µM | shares compounds with KCNK9 inh | actives 4% (n = 4,900);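 active means thallium signal drop more than 5 SD beyond the mean of the no-compound control wells, seen in both duplicate plates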;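 further: signal is fluorescence rise after thallium addition divided by baseline fluorescence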
HEK293 Tl ctr: thallium flux in non-induced HEK293 cells, confirmation, counter-screen for KCNK9 inhibitor project, cell-based, second counter screen, non-induced KCNK9-HEK293 | shares compounds with KCNK9 inh | FluxOR thallium flux | inhibition, % at 10 µM | actives 40% (n = 4,900) | AID 492997, 2010;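 active means thallium signal drop beyond 5 SD of the untreated control mean, on both duplicate plates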
Hits are given with their value. Most compounds without a hit are left out; they make up all but 3.8% or so of the library.

O=C(OC(c1ccccc1)c1nccc2ccccc12)c1cccc([N+](=O)[O-])c1 (stereo unspecified) was read as KCNQ1 act inactive, Kir21 block inactive, KCNQ1 inh 7, hERG rescue inactive, KCNK9 inh -13, KCNK3 block inactive, KCNK9 inh conf 40.0%, Kir21 sel inactive and HEK293 Tl ctr 47.5%.
`COc1ccc(CCNc2oc(Cc3cccc4ccccc34)nc2C#N)cc1OC` gave KCNQ1 act inactive, Kir21 block inactive, KCNQ1 inh inactive, hERG rescue inactive, KCNK9 inh -8.2, KCNK3 block inactive, KCNK9 inh conf 40%, Kir21 sel 37% and HEK293 Tl ctr 27%.
For CC[n+]1c(/C=C/c2ccc(N(C)C)cc2)ccc2ccccc21 the results were KCNQ1 act inactive, Kir21 block -14, KCNQ1 inh inactive, hERG rescue inactive, KCNK9 inh -12, KCNK3 block inactive, KCNK9 inh conf 60%, Kir21 sel 85% and HEK293 Tl ctr 60%.
For COc1ccc(CSCC(=O)Nc2ccc(S(=O)(=O)N3CCCCCC3)cc2)cc1 the results were KCNQ1 act inactive, Kir21 block inactive, KCNQ1 inh inactive, hERG rescue inactive, KCNK9 inh inactive, KCNK3 block inactive, KCNK9 inh conf inactive, Kir21 sel inactive and HEK293 Tl ctr inactive.
`Cc1cc(C(=O)N2CCCC(C(=O)c3ccc4ccccc4c3)C2)nn1C` (stereo unspecified) gave KCNQ1 act inactive, Kir21 block inactive, KCNQ1 inh inactive, hERG rescue inactive, KCNK9 inh inactive, KCNK3 block inactive, KCNK9 inh conf inactive, Kir21 sel inactive and HEK293 Tl ctr inactive.
Screening CCC1Oc2ccc(C)cc2N(CC(=O)N(Cc2ccc(C)o2)C2CCCC2)C1=O (stereo unspecified) returned KCNQ1 act inactive, Kir21 block inactive, KCNQ1 inh inactive, hERG rescue inactive, KCNK9 inh inactive, KCNK3 block inactive, KCNK9 inh conf inactive, Kir21 sel inactive and HEK293 Tl ctr 34%.
For CCCCNC(=O)c1c(CSc2ccc(Cl)cc2)noc1C(=O)NCc1ccccc1 the results were KCNQ1 act inactive, Kir21 block inactive, KCNQ1 inh inactive, hERG rescue inactive, KCNK9 inh inactive, KCNK3 block inactive, KCNK9 inh conf inactive, Kir21 sel inactive and HEK293 Tl ctr inactive.
`Cc1cccc(Oc2ccc3c(c2)cc(C(=O)O)n3C)c1` gave KCNQ1 act inactive, Kir21 block inactive, KCNQ1 inh inactive, hERG rescue inactive, KCNK9 inh inactive and KCNK3 block inactive.
`CC(CCc1ccco1)NC(=O)c1cccc2c1C(=O)N(C1CCCCC1)C2` (stereo unspecified) gave KCNQ1 act inactive, Kir21 block inactive, KCNQ1 inh inactive, hERG rescue inactive, KCNK9 inh inactive and KCNK3 block inactive.
Screening CC(C)(C)C1CCc2sc(C(=O)NNC(=O)CCl)cc2C1 (stereo unspecified) returned KCNQ1 act inactive, Kir21 block inactive, KCNQ1 inh inactive, hERG rescue inactive, KCNK9 inh inactive and KCNK3 block inactive.
For O=S(=O)(c1ccccc1)N(F)S(=O)(=O)c1ccccc1 the results were KCNK3 block inactive.
O=C(c1cccs1)N1CCc2c([nH]c3ccccc23)C1c1ccccn1 (stereo unspecified) was read as KCNQ1 act inactive, Kir21 block inactive, KCNQ1 inh inactive, hERG rescue inactive, KCNK9 inh -9, KCNK3 block inactive, KCNK9 inh conf inactive, Kir21 sel inactive and HEK293 Tl ctr inactive.
Screening Cc1ccc(N(Cc2cc3cccc(C)c3[nH]c2=O)S(=O)(=O)c2ccccc2)c(C)c1 returned KCNQ1 act inactive, Kir21 block inactive, KCNQ1 inh inactive, hERG rescue inactive, KCNK9 inh inactive, KCNK3 block inactive, KCNK9 inh conf inactive, Kir21 sel inactive and HEK293 Tl ctr inactive.
`COc1ccc(C(=O)OCC(=O)NCCc2ccc(F)cc2)cc1S(=O)(=O)N1CCOCC1` gave KCNK3 block inactive.
CCOc1ccccc1CN1CCC(N2CCOCC2)CC1 was read as KCNQ1 act inactive, Kir21 block inactive, KCNQ1 inh inactive, hERG rescue inactive, KCNK9 inh inactive and KCNK3 block inactive.
For CCOC(=O)C1CCN(c2cc3c(cc2NC(=O)c2ccccc2)n(C)c(=O)n3C)CC1 the results were KCNQ1 act inactive, Kir21 block inactive, KCNQ1 inh inactive, hERG rescue inactive, KCNK9 inh inactive and KCNK3 block inactive.
Screening C=CCNC(=S)NCC1COc2ccccc2O1 (stereo unspecified) returned KCNQ1 act inactive, Kir21 block inactive, KCNQ1 inh inactive, hERG rescue inactive, KCNK9 inh inactive and KCNK3 block inactive.
Screening CCc1ccc(CN(C)C(=O)CCc2nc3ccccc3n(-c3ccc(OC)cc3)c2=O)cc1 returned KCNQ1 act inactive, Kir21 block inactive, KCNQ1 inh inactive, hERG rescue inactive, KCNK9 inh inactive, KCNK3 block inactive, KCNK9 inh conf inactive, Kir21 sel inactive and HEK293 Tl ctr 25%.
`O=C(N/N=C/c1cccs1)c1cccc(NC(=O)c2ccccc2Cl)c1` gave KCNQ1 act inactive, Kir21 block inactive, KCNQ1 inh inactive, hERG rescue inactive, KCNK9 inh -9.38, KCNK3 block inactive, KCNK9 inh conf inactive, Kir21 sel inactive and HEK293 Tl ctr inactive.
For C/C(=N\NC(=O)c1nn(C)c(C)c1Br)c1ccc(NC(=O)c2ccccc2F)cc1 the results were KCNQ1 act inactive, Kir21 block inactive, KCNQ1 inh inactive, hERG rescue inactive, KCNK9 inh -11.6, KCNK3 block inactive, KCNK9 inh conf 63.5%, Kir21 sel inactive and HEK293 Tl ctr 26.0%.
`CCOc1ccc2nc(N3C(=O)/C(=C/c4ccccc4)NC3=S)sc2c1` gave KCNQ1 act 134, Kir21 block inactive, KCNQ1 inh inactive, hERG rescue 45, KCNK9 inh inactive, KCNK3 block inactive, KCNK9 inh conf inactive, Kir21 sel inactive and HEK293 Tl ctr inactive.
`O=[N+]([O-])c1ccc(N/N=C/c2sc(N3CCOCC3)nc2-c2ccccc2)c(S(=O)(=O)Nc2ccccc2Cl)c1` gave KCNK3 block inactive.

Screens deposited in PubChem BioAssay by Johns Hopkins Ion Channel Center.
